In ChEMBL document CHEMBL1800016, “Novel thiazolidinedione derivatives with anti-obesity effects: dual action as PTP1B inhibitors and PPAR-γ activators” (Bioorg Med Chem Lett, 2010):
Activity calls are given as the source filed them. The calls are words filed in the database; no cut-off is given here.

What was measured:
[1] = target: T1, Tyrosine-protein phosphatase non-receptor type 1 (Homo sapiens, UniProt P18031); test: Inhibition of PTP1B expressed in Escherichia coli assessed as p-nitrophenol release from pNPP substrate preincubated for 10 mins
T1 sequence (P18031 whole entry): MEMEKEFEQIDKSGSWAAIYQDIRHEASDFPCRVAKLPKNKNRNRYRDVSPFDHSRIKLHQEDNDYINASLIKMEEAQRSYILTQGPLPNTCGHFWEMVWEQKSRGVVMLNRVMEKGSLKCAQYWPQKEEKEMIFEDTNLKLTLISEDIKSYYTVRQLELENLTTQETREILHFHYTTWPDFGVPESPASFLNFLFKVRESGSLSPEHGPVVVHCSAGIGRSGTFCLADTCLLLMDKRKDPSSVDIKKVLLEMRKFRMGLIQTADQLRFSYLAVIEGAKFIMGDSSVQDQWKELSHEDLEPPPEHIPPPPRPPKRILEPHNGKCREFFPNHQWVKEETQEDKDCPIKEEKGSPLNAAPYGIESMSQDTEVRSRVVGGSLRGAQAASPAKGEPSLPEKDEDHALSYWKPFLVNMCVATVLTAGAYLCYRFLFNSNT
Method in brief: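 IC50 values against the PTP panel, with enzymes prepared as described in the supplementary material. Values are means ± SD of two or more experiments.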

[2] = test system: Mus musculus; test: Antiobesity activity in high fat diet-fed diabetic C57BL/6J Jms Slc mouse model assessed as decrease in serum triglyceride level at 2.6 mg/day administered with food for 4 weeks; assay type: functional
Method in brief: (§1)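 DIO mice were fed HFD for 8 wk, then HFD containing 0.1% w/w compound (about 2.6 mg/day/mouse) for 4 wk. At the end of feeding, mice were deprived of food overnight. Serum total cholesterol, triglyceride and NEFA were then measured. Values are mean ± SEM.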

[3] = test system: Mus musculus; test: Antiobesity activity in high fat diet-fed diabetic C57BL/6J Jms Slc mouse model assessed as weight gain/kcal at 2.6 mg/day administered with food for 4 weeks; assay type: functional
Method in brief: (§2)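 DIO male C57BL/6J Jms Slc mice were fed a 45%-fat HFD for 8 wk, then HFD with 0.1% w/w compound in feed (about 2.6 mg/day/mouse) for 4 wk. A 10%-fat LFD lean group ran throughout. Measures were weight gain, feed efficiency (weight gain/kcal ×100), and epididymal and retroperitoneal fat pad weights. n = 8/group; mean ± SEM; one-way ANOVA.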

[4] = test system: Mus musculus; test: Antiobesity activity in high fat diet-fed diabetic C57BL/6J Jms Slc mouse model assessed as decrease in total cholesterol level in serum at 2.6 mg/day administered with food for 4 weeks; assay type: functional; method in brief: as §1
[5] = test system: Mus musculus; test: Antiobesity activity in high fat diet-fed diabetic C57BL/6J Jms Slc mouse model assessed as decrease in epididymal fat at 2.6 mg/day administered with food for 4 weeks; assay type: functional; method in brief: as §2
[6] = target: T2, Peroxisome proliferator-activated receptor gamma (Homo sapiens) (UniProt P37231); test: Agonist activity at PPARgamma expressed in HepG2 cells co-expressing PPRE assessed as concentration required for maximal activation after 24 hrs by luciferase reporter gene assay; assay type: functional, cell-based
T2 sequence (whole entry): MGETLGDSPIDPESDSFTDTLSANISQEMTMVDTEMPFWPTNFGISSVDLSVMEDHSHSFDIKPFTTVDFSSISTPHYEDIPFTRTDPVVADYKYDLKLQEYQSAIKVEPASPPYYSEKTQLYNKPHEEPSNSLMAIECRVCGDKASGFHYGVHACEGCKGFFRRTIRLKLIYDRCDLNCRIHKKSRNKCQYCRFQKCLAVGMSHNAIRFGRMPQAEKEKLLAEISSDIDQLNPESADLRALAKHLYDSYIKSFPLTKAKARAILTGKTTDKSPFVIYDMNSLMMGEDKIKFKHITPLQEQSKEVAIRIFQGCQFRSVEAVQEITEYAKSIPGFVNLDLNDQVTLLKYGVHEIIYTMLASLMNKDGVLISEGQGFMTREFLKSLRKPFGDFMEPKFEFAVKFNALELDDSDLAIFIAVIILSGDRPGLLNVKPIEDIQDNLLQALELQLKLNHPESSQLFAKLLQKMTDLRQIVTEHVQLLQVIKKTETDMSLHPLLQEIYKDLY

[7] = target: T3, Tyrosine-protein phosphatase non-receptor type 1 (Homo sapiens) (UniProt P18031); test: Competitive inhibition of PTP1B expressed in Escherichia coli
T3 sequence (whole entry): T1 sequence (P18031 whole entry)

[8] = test system: Mus musculus; test: Antiobesity activity in high fat diet-fed diabetic C57BL/6J Jms Slc mouse model assessed as decrease in retroperitoneal fat at 2.6 mg/day administered with food for 4 weeks; assay type: functional; method in brief: as §2
[9] = test system: Mus musculus; test: Antidiabetic activity in high fat diet-fed diabetic C57BL/6J Jms Slc mouse model assessed as normalization of blood glucose level at 2.6 mg/day administered with food for 4 weeks measured 90 mins after last dose by glucose tolerance test; assay type: functional, organism-based
Method in brief: (§3)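 Mice were male C57BL/6J Jms Slc, 5 wk old after 1 wk acclimatization. They were fed a 45%-fat HFD for 8 wk, then HFD with compound mixed in (1.0 g/kg diet, about 2.6 mg/day/mouse, 78 mg/day/kg) for 4 wk. Each mouse was fasted 6 h from the start of the light cycle and fasting glucose was measured. Glucose 1.0 g/kg was then given i.p., with readings at 60 and 90 min.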

[10] = test system: Mus musculus; test: Toxicity in high fat diet-fed diabetic C57BL/6J Jms Slc mouse model assessed as dark-brownish spots in liver at 4.8 mg/day administered with food for 4 weeks; conditions: in vivo, po, 672 h
[11] = target: T4, Peroxisome proliferator-activated receptor gamma (Homo sapiens, UniProt P37231); test: Agonist activity at PPARgamma expressed in HepG2 cells co-expressing PPRE assessed as transcriptional activation after 24 hrs by luciferase reporter gene assay; assay type: functional, cell-based
T4 sequence (P37231 whole entry): T2 sequence (whole entry)
Method in brief: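 HepG2 cells were transfected with a PPRE-driven luciferase reporter plus CMV-βGal. The basic luciferase reporter without a PPRE site served as the negative control. Compounds were added 6 h after transfection. Cells were lysed 24 h later. Luciferase activity was read on a luminometer and normalized to β-galactosidase for transfection efficiency. Two independent experiments; error as SEM.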

[12] = test system: Mus musculus; test: Antidiabetic activity in high fat diet-fed diabetic C57BL/6J Jms Slc mouse model assessed as normalization of blood glucose level at 2.6 mg/day administered with food for 4 weeks measured 60 mins after last dose by glucose tolerance test; assay type: functional, organism-based; method in brief: as §3
[13] = test system: Mus musculus; test: Antiobesity activity in high fat diet-fed diabetic C57BL/6J Jms Slc mouse model assessed as decrease in non-esterified free fatty acid level in serum at 2.6 mg/day administered with food for 4 weeks; assay type: functional; method in brief: as §1
[14] = test system: Mus musculus; test: Antiobesity activity in high fat diet-fed diabetic C57BL/6J Jms Slc mouse model assessed as reduction in body weight at 2.6 mg/day administered with food for 4 weeks; assay type: functional; method in brief: as §2

Row | Structure (SMILES) | IC50 [1] [µM] | also measured
1 | O=C1NC(=O)/C(=C/c2ccc(OS(=O)(=O)c3ccc(Br)cc3)cc2OCc2ccc(S(=O)(=O)N3CCOCC3)cc2)S1 | 14 | 
2 | O=C1NC(=O)/C(=C/c2ccc(OCc3ccc(C(F)(F)F)cc3)cc2OCc2ccc(C(F)(F)F)cc2)S1 | 9 | 
3 | O=C1NC(=O)/C(=C/c2ccc(OCc3ccc(S(=O)(=O)N4CCOCC4)cc3)cc2OCc2ccc(C(F)(F)F)cc2)S1 | 19 | 
4 | O=C1NC(=O)/C(=C/c2ccc(OCc3ccccc3)cc2OCc2ccccc2)S1 | 10 | 
5 | Cc1ccc(S(=O)(=O)Oc2ccc(/C=C3\SC(=O)NC3=O)c(OCc3ccc(NC(=O)c4cccc(C(F)(F)F)c4)cc3)c2)cc1 | 11 | 
6 | O=C1NC(=O)/C(=C/c2ccc(OCc3ccc(F)cc3)cc2OCc2ccc(C(F)(F)F)cc2)S1 | 4 | 
7 | O=C(O)COc1cc(OCc2ccccc2)ccc1/C=C1\SC(=O)NC1=O | 136 | 
8 | O=C1NC(=O)/C(=C/c2ccc(OCc3ccccc3)cc2OCc2ccc(F)cc2)S1 | 9 | 
9 | O=C1NC(=O)/C(=C/c2cc(Br)c(OCc3ccc(C(F)(F)F)cc3)cc2OCc2ccc(C(F)(F)F)cc2)S1 | 1.4 | 
10 | O=C1NC(=O)/C(=C/c2cc(Br)ccc2OCc2cc(C(F)(F)F)cc(C(F)(F)F)c2)S1 |  | Activity [2]: 78 mg/dL; feed efficiency [3]: 0.68 g/100 kcal; Activity [4]: 125 mg/dL; Activity [5]: 1.27 g; Activity [6]: 4 µM; inhibition [7]: Active; Activity [8]: 0.42 g; Activity [9]: Active; Activity [10]: Toxic; EC50 [11]: 870 nM; Activity [12]: Active; Activity [13]: 0.22 mM; Activity [14]: 2.16 g
11 | O=C1NC(=O)/C(=C/c2ccc(OCc3ccc(NC(=O)c4cccc(C(F)(F)F)c4)cc3)cc2OCc2ccc(C(F)(F)F)cc2)S1 | 6 | 

Second part, led by results:

Row | IC50 [1] [µM] | Structure (SMILES) | also measured
12 | 2 | Cc1ccc(S(=O)(=O)Oc2cc(OCc3cc(C(F)(F)F)cc(C(F)(F)F)c3)c(/C=C3\SC(=O)NC3=O)cc2Br)cc1 | 
13 | 12 | O=C1NC(=O)/C(=C/c2ccc(OCc3cccnc3)cc2OCc2ccc(C(F)(F)F)cc2)S1 | 
14 | 9 | O=C1NC(=O)/C(=C/c2ccc(OCc3ccc(F)cc3)cc2OCc2ccccc2)S1 | 
15 | 16 | Cc1ccc(S(=O)(=O)Oc2ccc(/C=C3\SC(=O)NC3=O)c(OS(=O)(=O)c3ccc(C)cc3)c2)cc1 | 
16 | 33 | CC(=O)Nc1ccc(COc2cc(OS(=O)(=O)c3ccc(C)cc3)ccc2/C=C2\SC(=O)NC2=O)cc1 | 
17 | 12 | O=C1NC(=O)/C(=C/c2ccc(OCc3ccccn3)cc2OCc2ccc(C(F)(F)F)cc2)S1 | 
18 | 2.3 | Cc1ccc(S(=O)(=O)Oc2ccc(/C=C3\SC(=O)NC3=O)c(OCc3ccc(C(F)(F)F)cc3)c2)cc1 | 
19 | 6 | O=C1NC(=O)/C(=C/c2ccc(OS(=O)(=O)c3ccc(Br)cc3)cc2OCc2ccc(C(F)(F)F)cc2)S1 | 
20 | 4 | O=C1NC(=O)/C(=C/c2ccc(OCc3ccccc3)cc2OCc2ccc(C(F)(F)F)cc2)S1 | 
21 | 8 | O=C1NC(=O)/C(=C/c2ccc(OCc3ccc(F)cc3)cc2OCc2ccc(F)cc2)S1 | 
